Shown are actives, neighbours in structure and some others; about 2.9% of the full set was active somewhere.
Arrestin-AP2 inh – blocks beta-arrestin peptide binding to AP2 adaptin; FITC-arrestin peptide / GST-AP2 beads, flow cytometry; AP2 beta2 appendage carries R879A mutation; inhibition, % at 10 µM; actives 0.31% (n = 340,000); AID 504490;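 active = inhibition above a set limit, near 3 SD of compounds lacking own fluorescence, cut at about 54% in these data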;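 note: plate controls were DMSO wells for no effect and 5 µM unlabelled arrestin peptide for full effect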
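Measured by: flow cytometry, FL1 (488/535 nm); Material: AP2 appendage R879A on GSH beads; Evaluation: percent response; Timing: pre-incubation 12 min, peptide binding 1 h, room temperature; Also added: 50 nM FITC-arrestin peptide; Medium: PBS with 0.05% Tween 20 and 0.1% BSA.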
CaV13 FRET inh – Primary screen for inhibitors of IQ motif and Ca2+-dependent inactivation inhibitor domain binding in CACNA1D, Förster resonance energy transfer in living cells, …; HEK cells, CFP/YFP FRET ICDI-IQ, plate reader, 10 min; percent FRET-ratio fall versus neutral wells; inhibition, % at 12.3 µM; actives 0.098% (n = 340,000);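 active = mean replicate inhibition of at least 30% and at least 1% of replicates passing that level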;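 note: 0% = median of the neutral control wells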
ADAM10 inh – ADAM10 inhibition, QFRET primary screen; O14672; recombinant ADAM10, EDANS/DABCYL FRET peptide cleavage, 3 h; inhibition, % at 7 µM; actives 0.62% (n = 370,000); AID 720582;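 active = inhibition above a per-campaign cutoff equal to the mean of compounds falling between control-based bounds plus 3 SD, cut at about 20% in these data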;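 note: 0% = DMSO wells while the 100% control is not disclosed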
ADAM17 inh – ADAM17 inhibition, QFRET primary screen; P78536; recombinant ADAM17, EDANS/DABCYL FRET peptide cleavage; inhibition, % at 6.95 µM; actives 0.83% (n = 370,000);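 active = inhibition above the mean of compounds lying between control limits plus 3 SD, set per campaign, cut at about 8.5% in these data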;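 note: 0% = DMSO-only wells as the low control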
NRP1-CendR mod – alters CendR peptide binding to human NRP-1. O14786. FAM-RPARPAR peptide binding to NRP-1, fluorescence polarization. inhibition, % at 25 µM. actives 0.85% (n = 360,000);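 active = inhibition or corrected inhibition above about 18%, plus a signal ratio from 0.5 to 1.5, limit read from the data, passing the limit was not always enough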
FAS-TE inh – FAS thioesterase (human) inhibition; P49327; recombinant FAS-TE, OMFH fluorogenic substrate, fluorescence endpoint; inhibition, % at 15 µM; actives 0.67% (n = 360,000);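 active = compounds whose normalised, plate-corrected inhibition of enzyme fluorescence in the single-dose primary screen is 50% or more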;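 note: 0% = DMSO with enzyme and 100% = substrate without enzyme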
ADAM10 confirm – confirmation of inhibitors of human ADAM10; shares compounds with ADAM10 inh; ADAM10 QFRET peptide cleavage, EDANS fluorescence; inhibition, % at 6.95 µM; actives 1% (n = 2,100);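 active = inhibition above about 20% chosen separately for each screening run, limit read from the data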;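 note: 0% = DMSO wells and 100% = marimastat wells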
ADAM17 ctr – inhibits human ADAM17 in ADAM10 exosite counter-screen | ADAM17 QFRET peptide cleavage, EDANS fluorescence | inhibition, % at 6.95 µM | shares compounds with ADAM10 inh | AID 743214 | actives 0.5% (n = 2,100);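 active = mean triplicate inhibition above the solvent-only control wells' mean plus 3 SD, cut at about 12% in these data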;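 note: 0% = DMSO wells and 100% = marimastat wells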
Active calls of the source: *; i = inactive; nt = no result shown.

SMILES	Arrestin-AP2 inh	CaV13 FRET inh	ADAM10 inh	ADAM17 inh	NRP1-CendR mod	FAS-TE inh	ADAM10 confirm	ADAM17 ctr
O=C(NCc1ccccc1)c1onc(CSc2ccc(Cl)cc2)c1C(=O)NCc1ccccc1	nt	-5	2	1	13	25	nt	nt
N#Cc1c(N)[nH]c2ccc(Sc3ccccc3)cc12	-10	-7	25*	1	-6	32	3	2
C=CCN(C(=O)Cn1c(C(=O)OC)cc2oc(C)cc21)c1ccccc1	6	-4	82*	0	3	2	3	1
Cc1ccc(C)c(OCC(=O)Nc2ccc3c(c2)OCO3)c1C	0	-4	20*	7	-2	14	1	0
O=C(Nc1ccccc1)C1=C[C@H](c2ccc(C(F)(F)F)cc2)C[C@H](OCc2ccc(CO)cc2)O1	nt	-12	26*	8.6*	nt	nt	7	3
COc1cc(NC(=O)C2CCCN(S(=O)(=O)c3ccccc3)C2)cc(OC)c1 (centres undefined)	nt	nt	-1	3	nt	nt	nt	nt
CC(=O)Nc1cc(-c2cccc(C(=O)NCCO)c2)cn2c(-c3cccc(C(F)(F)F)c3)cnc12	nt	-5	-35	-7	4	4	nt	nt
Cc1ccc(Cl)cc1NC(=S)NCCCSC1CCCCC1	2	-18	22*	2	-1	37	2	1
N#Cc1c(-c2ccccc2)c(-c2ccccc2)n(Cc2ccco2)c1NC(=O)c1cccs1	3	-5	20*	7	7	40	21*	7
COc1ccc(NC(C)C(=O)Nc2ccc(C(C)(C)C)cc2)cc1Cl (centres undefined)	21	-4	27*	7	4	-20	7	1
CCO[C@@H]1c2c(ccc3ccc(=O)oc23)OC(C)(C)[C@H]1O	0	-10	-425	-97	0	1	nt	nt
CC(C)Oc1ccc(Cl)cc1Nc1nc(NCCO)nc(N2CCCC2)n1	6	-5	21*	7	-7	14	4	2
Cc1cc(N=O)no1	nt	-9	0	-2	nt	nt	nt	nt
O=C(Nc1ccc(S(=O)(=O)Nc2nccs2)cc1)c1cc(-c2ccccc2)nc2ccccc12	-5	-11	27*	8	6	9	9	2
CCOc1ccc(-n2c(SCc3cccc4ccccc34)nnc2-c2ccc(C)cc2)cc1	nt	nt	-1	-1	nt	nt	nt	nt
Cc1cc(Cl)ccc1NC(=O)CN1CCC(C(O)(c2ccccc2)c2ccccc2)CC1	8	-9	26*	8.7*	-6	35	2	2
COC(=O)/C=C1\OCc2ccc(C)cc21	nt	-12	-2	-2	17	nt	nt	nt
CCC[C@H]1[C@@H](NC(=S)Nc2ccccc2Cl)CC[C@@]23CCCN2C(=O)CCC[C@@H]13	nt	nt	3	-1	nt	nt	nt	nt
Cc1ccc(-c2n[nH]c(=S)n2/N=C/C=C\c2ccccc2[N+](=O)[O-])cc1	32	-6	29*	8	-19	-6	1	0
O=C(Nc1cccc(C(F)(F)F)c1)OC1CC2CC1[C@H]1CCCCN1[C@H]2Cc1ccccc1 (some centres undefined)	nt	nt	-3	-2	nt	nt	nt	nt
O=C(CCNc1cc(Cl)cc(Cl)c1)c1cccs1	44	-2	22*	7	1	43	6	2
Cc1ccc2c(Cl)cc(Cl)c(OCC(=O)Nc3cccc(S(=O)(=O)N(C)C)c3)c2n1	-5	-5	-25	-1	13	9	nt	nt

Screening results: PubChem, several laboratories
